ChEMBL document CHEMBL1806473, “Structure-based optimization of click-based histone deacetylase inhibitors” (Eur J Med Chem, 2011)

Key:
[1] = test system: MDA-MB-435; test: Antiproliferative activity against human MDA-MB-435 cells by SRB assay; format: functional
Summary of the method: (§1)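 Tested in the NCI in vitro human tumor cell line screen, run by the National Cancer Institute. Each compound was given at five concentrations (100, 10, 1.0, 0.1 and 0.01 μM). GI50 is the drug concentration that reduces growth of treated cells to half that of control cells during drug incubation, judged from the SRB signal.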

[2] = Antiproliferative activity against human Hs 578T cells by SRB assay; format: functional; summary of the method: as §1
[3] = test system: 786-0; test: Antiproliferative activity against human 786-0 cells by SRB assay; format: functional; summary of the method: as §1
[4] = test system: UACC-62; test: Cytotoxicity against human UACC62 cells; format: cell-based
Summary of the method: (§2)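 Screened by NCI in its in vitro disease-oriented human tumour cell line panel. Compounds tested at five concentrations (100, 10, 1.0, 0.1 and 0.01 μM). Growth read by sulforhodamine B (SRB) signal. GI50 is the concentration reducing growth of treated cells to half that of control cells during the drug incubation.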

[5] = test system: LOX IMVI; test: Antiproliferative activity against human LOXIMVI cells by SRB assay; format: functional; summary of the method: as §1
[6] = test system: M14; test: Antiproliferative activity against human M14 cells by SRB assay; format: functional; summary of the method: as §1
[7] = test system: HCT-116; test: Antiproliferative activity against human HCT116 cells by SRB assay; format: functional; summary of the method: as §1
[8] = test system: UACC-62; test: Antiproliferative activity against human UACC62 cells by SRB assay; format: functional
Summary of the method: (§3)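 Cell growth was tested in the NIH in vitro disease-oriented human tumor cell line screen, which NCI ran for these compounds. Compounds were tested at five concentrations (100, 10, 1.0, 0.1 and 0.01 μM), and growth was read by SRB signal. GI50 is the drug concentration that reduces growth of treated cells to half that of control cells during drug incubation.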

[9] = test system: UACC-257; test: Cytotoxicity against human UACC257 cells; format: cell-based; summary of the method: as §2
[10] = test system: MDA-MB-435; test: Cytotoxicity against human MDA-MB-435 cells; format: cell-based
[11] = test system: SN12C; test: Antiproliferative activity against human SN12C cells by SRB assay; format: functional; summary of the method: as §1
[12] = test system: SK-OV-3; test: Cytotoxicity against human SKOV3 cells; format: cell-based
[13] = test system: SF-268; test: Cytotoxicity against human SF268 cells; format: cell-based
Summary of the method: (§4)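 Tested in the NCI in vitro disease-oriented human tumour cell line screen, with screening performed by NCI. Growth was read by SRB signal over the drug incubation period at five concentrations: 100, 10, 1.0, 0.1 and 0.01 μM. GI50 is the concentration that reduces growth of treated cells to half that of control cells.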

[14] = test system: NCI-H460; test: Antiproliferative activity against human NCI-H460 cells by SRB assay; format: functional; summary of the method: as §1
[15] = test system: SK-MEL-5; test: Antiproliferative activity against human SK-MEL-5 cells by SRB assay; format: functional; summary of the method: as §1
[16] = test system: BT-549; test: Cytotoxicity against human BT549 cells; format: cell-based
[17] = test system: K562; test: Cytotoxicity against human K562 cells; format: cell-based
[18] = test system: RXF 393; test: Antiproliferative activity against human RXF393 cells by SRB assay; format: functional; summary of the method: as §1
[19] = test system: OVCAR-8; test: Antiproliferative activity against human OVCAR8 cells by SRB assay; format: functional; summary of the method: as §1
[20] = test system: COLO 205; test: Cytotoxicity against human COLO205 cells; format: cell-based; summary of the method: as §4
[21] = test system: NCI-H322M; test: Antiproliferative activity against human NCI-H322M cells by SRB assay; format: functional; summary of the method: as §1
[22] = test system: NCI-H322M; test: Cytotoxicity against human NCI-H322M cells; format: cell-based
[23] = test system: A498; test: Antiproliferative activity against human A498 cells by SRB assay; format: functional; summary of the method: as §1
[24] = test system: SNB-19; test: Antiproliferative activity against human SNB19 cells by SRB assay; format: functional; summary of the method: as §1
[25] = test system: ACHN; test: Antiproliferative activity against human ACHN cells by SRB assay; format: functional; summary of the method: as §1
[26] = test system: SF-268; test: Antiproliferative activity against human SF268 cells by SRB assay; format: functional; summary of the method: as §1
[27] = test system: SW-620; test: Antiproliferative activity against human SW620 cells by SRB assay; format: functional; summary of the method: as §3
[28] = test system: OVCAR-8; test: Cytotoxicity against human OVCAR8 cells; format: cell-based
[29] = test system: MCF7; test: Antiproliferative activity against human MCF7 cells by SRB assay; format: functional; summary of the method: as §1
[30] = test system: 786-0; test: Cytotoxicity against human 786-0 cells; format: cell-based
[31] = test system: IGROV-1; test: Cytotoxicity against human IGROV1 cells; format: cell-based
[32] = test system: HCT-15; test: Cytotoxicity against human HCT15 cells; format: cell-based; summary of the method: as §4

O=C(/C=C/c1ccc(CN(CCO)CCc2c[nH]c3ccccc23)cc1)NO [DACINOSTAT]
GI50 [1]: 537 nM | GI50 [2]: 619 nM | GI50 [3]: 2380 nM | LC50 [4]: 6390 nM | GI50 [5]: 1080 nM | GI50 [6]: 849 nM | GI50 [7]: 347 nM | GI50 [8]: 379 nM | LC50 [9]: 44800 nM | LC50 [10]: 28800 nM | GI50 [11]: 1620 nM | LC50 [12]: 28500 nM | LC50 [13]: 92100 nM | GI50 [14]: 700 nM | GI50 [15]: 271 nM | LC50 [16]: 85600 nM | LC50 [17]: > 100000 nM | GI50 [18]: < 10 nM | GI50 [19]: 450 nM | LC50 [20]: 50400 nM | GI50 [21]: 2260 nM | LC50 [22]: > 100000 nM | GI50 [23]: 1110 nM | GI50 [24]: 1530 nM | GI50 [25]: 1100 nM | GI50 [26]: 1530 nM | GI50 [27]: 478 nM | LC50 [28]: 92500 nM | GI50 [29]: 730 nM | LC50 [30]: 52400 nM | LC50 [31]: 48900 nM | LC50 [32]: 56400 nM
